An excerpt weighted towards active compounds, which were near 2.9% of everything screened.
Cneo AK release = causes C. neoformans cell lysis | adenylate kinase release luminescence, 4 h; normalised: neutral wells 0, clomiphene wells 100 | lysis activity, % at 15 µM | actives 0.2% (n = 360,000) | AID 651654;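 active = mean lysis activity across replicates of at least 80%, whatever share of replicates individually reach that level; inactive = mean lysis activity below 80%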
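Material: C. neoformans cells | Amount: Yeast cell density of 5 × 10^6 cells/mL | Medium: Fresh YPD growth medium | Dosing: Single dose | Times: Static 4 h at 37 °C with compound, 1 h detection | Detection: AK luminescence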
PAX8 reporter = PAX8 transcriptional activity inhibition; AID 652154; inhibition, % at 12.6 µM; RMG-I TPO-luciferase reporter, SteadyGlo, 24 h; actives 1.2% (n = 360,000);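 active = mean replicate inhibition at least 60% with every replicate also reaching 60%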;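 note: luciferase light reporting Pax8 driven TPO promoter activity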
CDK5 inh = inhibitors of human CDK5/p35 kinase. Q00535+Q15078. Recombinant CDK5/p35, ADP-Glo luminescence, 60 min. inhibition, % at 10 µM. actives 0.01% (n = 330,000);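 active = highest replicate inhibition of at least 50% and at least 75% of replicates reaching 50%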
Target sequence (Q00535 whole entry, looked up): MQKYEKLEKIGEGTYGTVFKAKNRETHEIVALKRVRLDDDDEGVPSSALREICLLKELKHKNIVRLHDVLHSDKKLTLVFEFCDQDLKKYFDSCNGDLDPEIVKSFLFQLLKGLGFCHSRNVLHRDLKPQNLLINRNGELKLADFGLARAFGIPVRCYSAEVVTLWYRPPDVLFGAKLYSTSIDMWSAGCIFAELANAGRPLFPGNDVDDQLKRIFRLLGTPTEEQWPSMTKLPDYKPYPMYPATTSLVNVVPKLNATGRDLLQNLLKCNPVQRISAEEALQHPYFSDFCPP
Target sequence (Q15078 whole entry, looked up): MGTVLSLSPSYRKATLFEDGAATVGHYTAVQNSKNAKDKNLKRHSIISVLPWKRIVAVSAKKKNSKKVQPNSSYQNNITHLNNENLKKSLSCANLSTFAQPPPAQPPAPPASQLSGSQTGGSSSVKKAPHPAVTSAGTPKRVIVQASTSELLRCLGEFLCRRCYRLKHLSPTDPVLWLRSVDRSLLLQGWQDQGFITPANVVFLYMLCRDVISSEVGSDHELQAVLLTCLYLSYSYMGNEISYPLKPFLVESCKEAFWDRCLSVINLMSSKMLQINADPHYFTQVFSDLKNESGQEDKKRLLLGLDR
dFosB act = enhances mouse delta FosB homodimer DNA binding; P13346; purified delta FosB, TAMRA-CDK5 oligo fluorescence polarization; percent of positive-control signal above neutral wells; activation, % at 25 µM; actives 0.99% (n = 340,000); AID 493131;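 active = mean activation above about 17%, with every replicate also reaching it, limit read from the data, passing the limit was not always enough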
Env fusion inh = HIV envelope-mediated fusion inhibition. HeLa-JRFL Env/CEM21 cell fusion, luciferase. inhibition, % at 12.3 µM. actives 1.1% (n = 360,000);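 active = mean replicate inhibition score of at least 50 and every replicate individually at or above 50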
INS-1E GSIS act = primary screen for activators of insulin secretion dependent on glucose, INS-1E cells, GLuc reporter luminescence; INS-1E GLuc reporter insulin secretion, 2-3 h; activation, % at 16.6 µM; actives 0.61% (n = 370,000); AID 743287;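 active = lowest replicate activation of at least 40%, so every replicate reaches that level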
Large screens that a line does not name were inactive; [ ] = another dose, or the depositor's remark.

C[C@@H]1CN([C@@H](C)CO)S(=O)(=O)c2ccc(C3=CCCC3)cc2O[C@H]1CN(C)C(=O)c1ccccn1	none (no result: PAX8 reporter, CDK5 inh, dFosB act)
C[C@H]1CCCCO[C@@H](CN(C)Cc2ccccc2)[C@@H](C)CN([C@@H](C)CO)C(=O)c2cc(NC(=O)Nc3ccc(C(F)(F)F)cc3)ccc2O1	PAX8 reporter 108, Env fusion inh 68[16.7 µM] (no result: CDK5 inh, dFosB act)
CCCOc1ccc(-c2c(C(=O)N/N=C/c3ccsc3)nnn2-c2nonc2N)cc1	dFosB act 20
CC(C)C[C@@H](CN(C)N=O)N(C[C@H](Cc1ccccc1)N(CCc1ccccc1)N=O)N=O	Env fusion inh 94
CCN(Cc1ccccc1)S(=O)(=O)c1ccc(C(=O)Nc2nnc(C)o2)cc1	INS-1E GSIS act 53.8
C[C@H](NC(=O)[C@H]1N[C@H]2c3ccc(-c4cccnc4)c(=O)n3C[C@H]2[C@@H]1CO)c1ccccc1	none (no result: PAX8 reporter, CDK5 inh, dFosB act, Env fusion inh)
CCNC[C@H]1[C@@H](c2ccc(C3=CCCC3)cc2)[C@@H](CO)N1C(=O)C1CCCC1	none (no result: Cneo AK release, PAX8 reporter, CDK5 inh, dFosB act, Env fusion inh)
C[C@@H]1CN(C(=O)OC(C)(C)C)CCN1c1ccc(N2CC[C@H](O)C2)c(C#N)c1	none (no result: Cneo AK release, CDK5 inh, dFosB act, INS-1E GSIS act)
C[C@@H]1CCCCO[C@@H](CN(C)S(=O)(=O)c2ccccc2)[C@H](C)CN([C@@H](C)CO)C(=O)c2cc(NC(=O)Nc3ccc(C(F)(F)F)cc3)ccc2O1	PAX8 reporter 75 (no result: CDK5 inh, dFosB act)
C[C@@H]1CN([C@@H](C)CO)S(=O)(=O)c2ccc(-c3cccnc3)cc2O[C@H]1CN(C)C(=O)C1CCC1	none (no result: PAX8 reporter, CDK5 inh, dFosB act)
C[C@H]1CN([C@@H](C)CO)C(=O)Cc2cc(NC(=O)c3ccncc3)ccc2O[C@@H]1CN(C)S(=O)(=O)c1cn(C)cn1	none (no result: PAX8 reporter, CDK5 inh, dFosB act)
CCC(=O)N1C[C@H](C)[C@H](OC)CN(C)C(=O)c2ccc(NC(=O)CC(F)(F)F)cc2OC[C@@H]1C	none (no result: CDK5 inh, dFosB act)
O=C(N1CCOCC1)N1CCN(c2ccccn2)CC1	INS-1E GSIS act 46 (no result: PAX8 reporter, Env fusion inh)
COc1ccccc1-[n+]1c(C)cc(/C=C2\Sc3ccccc3N2C)cc1C	PAX8 reporter 67
C[C@@H]1CCCCO[C@H](CN(C)S(=O)(=O)c2ccccc2)[C@H](C)CN([C@@H](C)CO)C(=O)c2cc(NC(=O)Nc3ccc(F)cc3)ccc2O1	none (no result: CDK5 inh, dFosB act)
Cc1ccc(NC(=O)CSCC(=O)Nc2nnc(C)s2)cc1	INS-1E GSIS act 47
C[C@@H]1CN([C@@H](C)CO)C(=O)c2cccc(NC(=O)Nc3ccc4c(c3)OCO4)c2O[C@@H]1CN(C)S(=O)(=O)c1cccs1	none (no result: PAX8 reporter, CDK5 inh, dFosB act, Env fusion inh)
CC(=O)c1ccc(-c2cnc3c(NC=O)cc(-c4ccccc4Oc4ccccc4)cn23)cc1	PAX8 reporter 84, Env fusion inh 56 (no result: CDK5 inh, dFosB act)
CC(C)CCNC(=O)CCCn1c(=O)[nH]c2ccc(Br)cc2c1=O	none (no result: INS-1E GSIS act)
CNC(=O)C[C@H]1CC[C@H]2[C@H](COc3ccc(NS(=O)(=O)c4cccc(F)c4)cc3C(=O)N2C)O1	none (no result: CDK5 inh, dFosB act)
C=CC[C@H](CC(=O)N(CCO)Cc1ccccc1)C(=O)N[C@H](COC(=O)[C@@H](CC=C)CC(=O)OC(C)(C)C)Cc1c[nH]c2ccccc12	Env fusion inh 64
C[C@H](CO)N1C[C@H](C)[C@@H](CN(C)Cc2ccc(C(F)(F)F)cc2)Oc2ccc(NS(=O)(=O)c3ccc(F)cc3)cc2CC1=O	PAX8 reporter 83 (no result: CDK5 inh, dFosB act)
Nc1ccc(S(=O)(=O)c2ccc(N3CCOCC3)c(N)c2)cc1	Env fusion inh 80.6 (no result: CDK5 inh, dFosB act, INS-1E GSIS act)
CCCNC(=O)N1[C@H](CO)[C@@H](c2ccccc2C2=CCCC2)[C@@H]1C#N	none (no result: Cneo AK release, CDK5 inh, dFosB act, Env fusion inh)
Cc1ncoc1C(=O)NC1CCCc2c1cnn2-c1cc(F)cc(F)c1 (stereo not given)	none (no result: Cneo AK release, CDK5 inh, dFosB act)
Cc1c(C)n(Cc2ccc(F)cc2)c2ccc(C(=O)N3CCN(c4ccccn4)CC3)cc12	dFosB act 27
CCN1C(=O)[C@H]2[C@H]3CN=C(SCc4ccc(Cl)cc4)N3[C@@](C)(C(=O)OC)[C@H]2C1=O	none
O=C(CCN1CCCCC1)N[C@@H]1CC[C@@H](CCn2cc(-c3ccccc3)nn2)O[C@@H]1CO	Env fusion inh 75[16.7 µM] (no result: CDK5 inh, dFosB act)
CCCNC(=O)Nc1ccc2c(c1)C(=O)N(C)C[C@@H](OC)[C@H](C)CN(C(=O)C1CC1)[C@H](C)CO2	none (no result: CDK5 inh, dFosB act, Env fusion inh)
Cc1nc(SCC(=O)N(C)C2(C#N)CCCCC2)c2ccccc2n1	PAX8 reporter 62.1 (no result: Env fusion inh, INS-1E GSIS act)
COCCCn1c(SCC(=O)Nc2ccc(C)cc2)nc2ccccc2c1=O	none (no result: Cneo AK release)
C[C@H]1CN([C@@H](C)CO)S(=O)(=O)c2ccc(-c3cncnc3)cc2O[C@H]1CN(C)C(=O)C1CC1	none (no result: Cneo AK release, PAX8 reporter, CDK5 inh, dFosB act)
COc1ccccc1C#Cc1ccc([C@H]2[C@@H](C#N)N(C(=O)C3CCCCC3)[C@H]2CO)cc1	PAX8 reporter 73 (no result: CDK5 inh, dFosB act)
COCC(=O)N1CCCCN2[C@@H](CO)[C@@H](c3ccc(C#Cc4ccccc4)cc3)[C@@H]2C1	none (no result: CDK5 inh, dFosB act, Env fusion inh)
CN(C)CCNc1ccc2ncn3c4ccc(O)cc4c(=O)c1c23	PAX8 reporter 64, dFosB act 64 (no result: Cneo AK release, INS-1E GSIS act)
COC(=O)CNC(c1ccccc1)c1cc(C)ccc1NC(=O)CNC(=O)OCc1ccccc1 (stereo not given)	Env fusion inh 73 (no result: PAX8 reporter)
COc1ccccc1S(=O)(=O)N(C)C[C@@H]1Oc2cc(C#CCC(C)C)ccc2S(=O)(=O)N([C@H](C)CO)C[C@@H]1C	none (no result: CDK5 inh, dFosB act)
CCOc1cccc(-c2c(C(=O)N/N=C(\C)c3ccccn3)nnn2-c2nonc2N)c1	PAX8 reporter 69
COc1ccc(C(=O)Oc2ccc(/C=N/NC(=O)Cc3ccc([N+](=O)[O-])cc3)cc2)cc1	INS-1E GSIS act 46.3 (no result: Cneo AK release)
CO[C@H]1CC[C@@H]2CCN(C)C(=O)[C@H](C)[C@H](OC)CN(C)C(=O)c3cc(C#N)ccc3OC[C@H]1O2	none (no result: CDK5 inh, dFosB act)
CO[C@H]1CN(C)C(=O)c2cc(NC(=O)c3ccc(F)cc3)ccc2OC[C@H](C)N(C(=O)c2ccc(F)cc2)C[C@@H]1C	none (no result: CDK5 inh, dFosB act, Env fusion inh)
CCCC(NC(=O)c1c(C)noc1C)C12CC3CC(CC(C3)C1)C2 (stereo not given)	Env fusion inh 60
O=C(NCCC1=CCCCC1)c1ccc(Cl)c(S(=O)(=O)N2CCOCC2)c1	none (no result: INS-1E GSIS act)
CCN(C[C@H]1N[C@H](CO)[C@H]1c1ccccc1)C(=O)c1ccncc1	none (no result: CDK5 inh, dFosB act, Env fusion inh)
Cn1c(=O)[nH]c(=O)c2c1nc(SCC(O)CCl)n2Cc1ccccc1 (stereo not given)	INS-1E GSIS act 41
COc1cccc(NC(=O)N[C@@H]2CC[C@@H](CC(=O)N3CCCCC3)O[C@@H]2CO)c1	none (no result: CDK5 inh, dFosB act)
C[C@H](O)C#Cc1cnc2c(c1)C(=O)N([C@H](C)CO)C[C@@H](C)[C@H](CN(C)Cc1cccc(C(=O)O)c1)O2	none (no result: PAX8 reporter, CDK5 inh, dFosB act)
CS(=O)(=O)Nc1ccc2c(c1)[C@@H]1C[C@@H](CC(=O)NCc3ccccn3)O[C@@H](CO)[C@@H]1O2	none (no result: CDK5 inh, dFosB act)
C[C@H](CO)N1C[C@H](C)[C@@H](CN(C)C)Oc2ccc(NS(=O)(=O)c3cn(C)cn3)cc2C1=O	none (no result: CDK5 inh, dFosB act, Env fusion inh)

High-throughput results from PubChem BioAssay.
